Glyco luc inh – increase of ERlucT glycosylation luciferase signal, primary screen, N-linked glycosylation inhibitor project, D54 ERlucT cells, luminescence, set 2; D54 ERlucT glycosylation luciferase reporter, 24 h; percent of 100 nM tunicamycin response; hit rate 0.23% among 360,000; reporter increase, % at 12.5 µM;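 active = mean luciferase reporter signal, scaled so untreated is 0 and the glycosylation-blocking control 100, at or above a set limit in every replicate; inconclusive = mean reaches the limit but not every replicate does; inactive = mean below the limit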;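 note: luciferase carries N-glycosylation sites so blocking glycosylation raises the light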
RAD54 branch – inhibitors of human RAD54 branch migration, primary screen, biochemical, fluorescence, single point; DNA repair and recombination protein RAD54-like (Homo sapiens), Q92698; RAD54 Holliday junction branch migration, FAM/BHQ fluorescence; inhibition, % at 10.4 µM; hit rate 0.14% among 360,000; AID 602329, 2012;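 active = mean normalized replicate activity at least 40 and at least half of replicates scoring 40 or more; inconclusive = only one of the two criteria met; inactive = mean below 40 and under half of replicates reaching 40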;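 note: inhibitors cause a drop in the FAM fluorescence signal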
FN deposition inh – inhibitors of fibronectin matrix deposition, primary screen, AH1F cells, Alexa488-fibronectin fluorescence, plate reader; AH1F fibroblasts, overnight; inhibition, % at 12.6 µM; hit rate 0.086% among 350,000;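 active = mean inhibition across replicates of 30% or more, regardless of how many single replicates reach that level; inconclusive = mean under 30% yet at least half of replicates reach 30%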
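Material: AH1F fibroblast monolayer depositing Alexa488-labelled fibronectin into matrix | Input: 10000 AH1F cells/well | Medium: DMEM plus 2% serum, read in PBS | Reagent: Alexa488-fibronectin, 24 nM final in well | Compound dosing: One dose per compound, pinned | Schedule: 1 h adhesion, overnight exposure | Measured by: Fluorescence at 485 nm excitation, 525 nm emission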
RAD52 anneal inh – RAD52 DNA annealing inhibitors, primary screen, biochemical, FRET, single point, set 2. recombinant RAD52 DNA annealing, FRET fluorescence. inhibition, % at 18.7 µM. AID 651710, 2012. hit rate 0.46% among 360,000. DNA repair protein RAD52 homolog (Homo sapiens), P43351;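 active = every replicate showing at least 50% inhibition; inconclusive = mean inhibition at least 50% but not in every replicate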
Target sequence (P43351 whole entry, looked up): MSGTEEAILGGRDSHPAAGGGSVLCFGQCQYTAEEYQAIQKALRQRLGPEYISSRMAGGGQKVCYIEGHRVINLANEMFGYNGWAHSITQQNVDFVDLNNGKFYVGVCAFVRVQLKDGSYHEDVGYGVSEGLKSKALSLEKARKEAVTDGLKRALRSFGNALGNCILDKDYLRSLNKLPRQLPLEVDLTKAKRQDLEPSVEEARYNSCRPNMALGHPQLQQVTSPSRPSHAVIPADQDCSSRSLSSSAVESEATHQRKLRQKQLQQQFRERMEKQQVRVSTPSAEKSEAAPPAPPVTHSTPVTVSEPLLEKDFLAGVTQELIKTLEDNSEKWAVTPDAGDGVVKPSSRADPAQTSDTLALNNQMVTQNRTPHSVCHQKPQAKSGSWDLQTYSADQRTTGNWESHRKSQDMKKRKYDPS
MLL AF4-AF9 inh – inhibitors of AF4 peptide binding to AF9, primary screen, biochemical, AlphaScreen, biotin-AF4 peptide, FLAG-AF9, single point; Protein AF-9 (Homo sapiens), P42568; inhibition, % at 10 µM; hit rate 0.47% among 350,000;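 active = every replicate reaching a set inhibition limit, whatever the replicate mean, cut at about 25% in these data; inconclusive = mean inhibition reaches that limit but some replicates miss it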
DNA binding – DNA binding of candidate compounds, dose response, artefact control for RAD54 inhibitor project, biochemical, fluorescence polarization, cherry-pick. shares compounds with RAD54 branch. Acridine orange-DNA displacement, 20 min. AC50, µM (series often up to 35 µM). hit rate 8% among 460;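 active = signal drop giving an AC50 within twice the top valid tested concentration of each sample, actives reach about 35 µM in these data; inactive = activity opposite to expected, plus the rest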;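 note: polarization loss reports compound binding to salmon sperm DNA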
RAD52 DNA ctr – DNA-binding compounds via dye displacement, dose response, artefact control for RAD52 inhibitor project, biochemical, fluorescence polarization, cherry-pick. AC50, µM. Salmon sperm DNA/acridine orange FP displacement. hit rate 8% among 1,000. shares compounds with RAD52 anneal inh;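 active = fitted half-maximal concentration for signal loss at or below twice the highest dose tested, in every separate run, actives reach about 64 µM in these data; inconclusive = runs disagree, or flat partial signal loss, or poor fit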
Hits are given with their value; i = inactive; ? = inconclusive; nt = no result given. In the library only some 0.92% were active in any assay of this set; here they are far more common.

SMILES	Glyco luc inh	RAD54 branch	FN deposition inh	RAD52 anneal inh	MLL AF4-AF9 inh	DNA binding	RAD52 DNA ctr
Cc1ccc2c(c1)C(=O)N1[C@H]3c4cc(C)ccc4OC[C@@H]3[C@H](c3ccccc3)[C@]1(C)C(=O)N2	i	i	i	i	i	nt	nt
CCN(CC)CCCNC(=O)c1cc2c(-c3cccc(OC)c3)nn(C)c2s1	i	73	i	92	i	i	i
CC1CCCN(CCCNC(=O)c2cc3c(Cl)nc4ccccc4c3s2)C1 (centres undefined)	?	92	i	67	i	i	39µM
CCN1CCN(C(=S)Nc2ccc3nc(N4CCN(C)CC4)cc(C)c3c2)CC1	i	56	i	89	i	i	i
CCCCN(CC)CCNC(=S)Nc1ccc2nc(N3CCN(C)CC3)cc(C)c2c1	i	55	i	60	i	i	i
CCCN(CCC)CCCNC(=S)Nc1ccc2nc(N3CCN(C)CC3)cc(C)c2c1	i	63	i	75	i	i	i
Cc1nc2c3cc(F)ccc3n(Cc3ccccc3)c2s1	i	i	nt	i	i	nt	nt
Cc1cc(N2CCN(C)CC2)nc2ccc(NC(=S)NC3CC3)cc12	i	nt	i	i	i	nt	nt
CCN1CCCC1CNC(=O)c1ccc2c(c1)NC(=O)/C(=C\c1ccc(OC)c(OC)c1)S2 (centres undefined)	i	69	i	73	40	i	i
CN1CCC[C@H]1CCNc1ccc2c(=O)c3ccccc3n(C)c2c1	i	90	nt	50	i	i	i
CCOC(=O)c1cnc2ccc(OCC)cc2c1NCCCN1CCOCC1	i	101	i	70	i	i	i
COc1ccc(-c2cnc3c(NC(C)=O)cc(-c4cccc(C(=O)NCCO)c4)cn23)cc1OC	i	i	i	i	i	nt	nt
CN(C)CCCN(C(=O)c1ccco1)c1nc(-c2ccc(Cl)cc2)cs1	i	53	i	52	26	i	i
COc1ccc(OC)c(Nc2nc(NCCO)c3ccccc3n2)c1	i	94	i	88	i	i	i
Cc1noc(C)c1C(=O)N(C)C[C@H]1OCc2ccccc2-c2ccccc2C(=O)N([C@@H](C)CO)C[C@H]1C	nt	nt	i	nt	nt	nt	nt
C[C@H]1CCCCO[C@H](CN(C)C(=O)Nc2ccc(F)cc2)[C@@H](C)CN([C@@H](C)CO)C(=O)c2cc(NC(=O)Nc3ccccc3)ccc2O1	nt	i	i	i	i	nt	nt
CC1CCCCN1S(=O)(=O)c1cnc(Cl)c(Br)c1 (centres undefined)	i	nt	i	i	i	nt	nt
O=C1NCCOCn2nncc2CC[C@H]1Cc1ccc(Cl)cc1	nt	nt	i	nt	nt	nt	nt
COc1cccc(-c2cnc3c(NC(C)=O)cc(-c4cccc(C(=O)NCCN(C)C)c4)cn23)c1	i	78	i	100	?	i	i
COc1ccccc1C#Cc1ccc([C@@H]2[C@@H](CO)N3CCCCN(C(=O)C4CCCC4)C[C@@H]23)cc1	nt	i	nt	i	i	nt	nt
Cc1ccc(C(=O)N/N=C\c2cccnc2)s1	i	i	nt	i	i	nt	nt
Cc1ccc(S(=O)(=O)N[C@@H]2C=C[C@@H](CC(=O)NCCc3ccncc3)O[C@@H]2CO)cc1	nt	i	nt	i	i	nt	nt
CC(=O)Nc1cc(-c2cccc(C(=O)NCCN(C)C)c2)cn2c(-c3ccc(C(C)=O)cc3)cnc12	i	101	i	71	i	i	i
C[C@H](CO)N1C[C@H](C)[C@H](CN(C)Cc2ccc(C(=O)Nc3ccccc3N)cc2)Oc2ccc(NC(=O)Cc3ccccc3)cc2C1=O	nt	nt	nt	i	i	nt	nt
O=C(Nc1ccc(Nc2ccncc2)cc1)c1ccc(Nc2ccnc3ccc([N+](=O)[O-])cc23)cc1	i	128	i	94	i	i	i
SMILES	Glyco luc inh	RAD54 branch	FN deposition inh	RAD52 anneal inh	MLL AF4-AF9 inh	DNA binding	RAD52 DNA ctr
CN1CCN(c2nc(-c3cccc([N+](=O)[O-])c3)nc3ccccc23)CC1	i	75	i	i	i	i	i
CC(C)OCC(O)CN1CCN(CCN2C(=O)c3cccc4cccc(c34)C2=O)CC1 (centres undefined)	33	79	i	93	i	i	i
Cc1cccn2c(=O)c3cc(C(=O)NC4CCCC4)c(=N)n(CCCN4CCOCC4)c3nc12	i	77	i	68	i	i	i
COc1ccc(-c2cnc3c(NC(C)=O)cc(-c4cccc(C(=O)NCCN(C)C)c4)cn23)cc1OC	i	76	i	101	i	i	i
N=c1c(C(=O)NCCN2CCOCC2)cc2c(=O)n3ccccc3nc2n1CCc1ccccc1	i	63	i	57	i	i	i
CCOc1ccc(CCN2C(=S)N([C@@H](Cc3ccc(O)cc3)CN3CCC[C@@H]3CN3C(=S)NC[C@@H]3CC(C)C)C[C@@H]2Cc2ccccc2)cc1	i	i	i	i	i	nt	nt
Cc1cc(C(=O)Nc2cccc3c2O[C@H](CN(C)Cc2ccccc2)[C@H](C)CN([C@H](C)CO)C3=O)n(C)n1	nt	i	nt	i	i	nt	nt
C[C@@H]1CN([C@@H](C)CO)C(=O)c2cc(NC(=O)Nc3ccccc3)ccc2O[C@@H](C)CCCCO[C@@H]1CN(C)S(=O)(=O)c1ccc(Cl)cc1	nt	i	nt	i	i	nt	nt
C[C@@H]1CN([C@@H](C)CO)S(=O)(=O)c2ccc(C#Cc3ccccc3)cc2O[C@H]1CN(C)C(=O)CN(C)C	nt	i	i	i	i	nt	nt
O=C(O)c1ccc(/C=C/c2ccc3cccc(O)c3n2)cc1	i	nt	i	i	i	nt	nt
Cn1c2ccccc2c(=O)c2cc(NCCCN3CCOCC3)ccc21	i	116	i	70	i	i	i
Cc1cccn2c(=O)c3cc(C(=O)NCCN4CCOCC4)c(=N)n(CCN4CCOCC4)c3nc12	i	51	i	69	i	i	i
CCN1CCN(c2cc(C)c3cc(NC(=S)N4CCCCC4)ccc3n2)CC1	i	?	i	85	i	i	i
CN(C)CC#Cc1ccc([C@@H]2[C@@H](CO)N3CCCCN(CC4CCOCC4)C[C@H]23)cc1	nt	i	nt	i	i	nt	nt
COc1ccc(-c2nc(N3CCCCCC3)sc2C(=O)c2ccccc2)cc1	i	i	nt	nt	nt	nt	nt
C[C@H]1CCCCO[C@@H](CN(C)Cc2ccncc2)[C@@H](C)CN([C@@H](C)CO)C(=O)c2cc(NC(=O)c3ccncc3)ccc2O1	nt	i	i	i	i	nt	nt
COc1ccc(Nc2cc(C)nc3ccc(OC)cc23)cc1	i	64	i	56	i	i	i
Cn1c(=O)n(C)c2cc(NC(=O)c3ccccc3)ccc21	i	i	nt	i	i	nt	nt
COc1cccc2sc3cc(NCCCN4CCOCC4)ccc3c(=O)c12	i	78	i	62	nt	i	i

Assay outcomes (PubChem BioAssay)
